Assay results reported in ChEMBL document CHEMBL1629643, “Naturally occurring Class A ss-lactamases from the Burkholderia cepacia complex” (Antimicrob Agents Chemother, 2009).
In brackets after ≈: the same amount, converted by molar mass.

Assays:
Assay type in all cases: functional
Escherichia coli [1] = assay: Antimicrobial activity against Escherichia coli TOP10
Summary of the method: (§1)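 MICs by broth microdilution and Etest, interpreted per CLSI guidelines. Strains tested were host E. coli TOP10, and TOP10 carrying pBcSau13 (pBK-CMV vector, kanamycin-resistant) holding a Sau3AI fragment of B. cenocepacia 212 DNA that encodes PenB1.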

Burkholderia cenocepacia [2] = assay: Antimicrobial activity against Burkholderia cenocepacia 07-34 expressing beta-lactamase PenB in presence of 4 ug/ml beta-lactamase inhibitor Tazobactam
Summary of the method: (§2)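 Isolates were cultured for 18 h in Trypticase soy broth (30°C and 37°C), then tested by microdilution and Etest. […] MICs were interpreted using CLSI guidelines.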

Burkholderia cenocepacia [3] = assay: Antimicrobial activity against Burkholderia cenocepacia 212 expressing beta-lactamase PenB3 in presence of 4 ug/ml beta-lactamase inhibitor Tazobactam; summary of the method: as §2
Burkholderia cenocepacia [4] = assay: Antimicrobial activity against Burkholderia cenocepacia 212 expressing beta-lactamase PenB3
Summary of the method: (§3)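 MICs measured by broth microdilution and by Etest on clinical B. cenocepacia isolates grown for 18 h in Trypticase soy broth (30°C and 37°C). Susceptibility was read against CLSI guidelines.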

Burkholderia cenocepacia [5] = assay: Antimicrobial activity against Burkholderia cenocepacia 07-34 expressing beta-lactamase PenB1; summary of the method: as §3
Burkholderia cenocepacia [6] = assay: Antimicrobial activity against Burkholderia cenocepacia 09-54 expressing beta-lactamase PenB2; summary of the method: as §3
Burkholderia cenocepacia [7] = assay: Antimicrobial activity against Burkholderia cenocepacia 09-54 expressing beta-lactamase PenB2 in presence of 4 ug/ml beta-lactamase inhibitor Tazobactam; summary of the method: as §2
Escherichia coli [8] = assay: Antimicrobial activity against Escherichia coli TOP10 harboring beta-lactamase PenB1; summary of the method: as §1
Burkholderia cenocepacia [9] = assay: Antimicrobial activity against Burkholderia cenocepacia 5007902 expressing beta-lactamase PenB4; summary of the method: as §3
Escherichia coli [10] = assay: Antimicrobial activity against Escherichia coli TOP10 in presence of 4 ug/ml beta-lactamase inhibitor Tazobactam
Summary of the method: (§4)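 E. coli TOP10 host, either plain or carrying the pBK-CMV clone pBcSau13 with the B. cenocepacia 212 insert. MICs by broth microdilution and Etest, read against CLSI guidelines.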

Burkholderia cenocepacia [11] = assay: Antimicrobial activity against Burkholderia cenocepacia 5007902 expressing beta-lactamase PenB4 in presence of 4 ug/ml beta-lactamase inhibitor Tazobactam; summary of the method: as §2
Escherichia coli [12] = assay: Antimicrobial activity against Escherichia coli TOP10 harboring beta-lactamase PenB1 in presence of 4 ug/ml beta-lactamase inhibitor Tazobactam; summary of the method: as §4
Burkholderia cenocepacia [13] = assay: Antimicrobial activity against Burkholderia cenocepacia 212 expressing beta-lactamase PenB3 in presence of 4 ug/ml beta-lactamase inhibitor clavulanic acid
Summary of the method: (§5)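 Cultured in Trypticase soy broth at 30°C and 37°C for 18 h. MICs by broth microdilution and Etest, read against CLSI guidelines.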

Escherichia coli [14] = assay: Antimicrobial activity against Escherichia coli TOP10 harboring beta-lactamase PenB1 in presence of 4 ug/ml beta-lactamase inhibitor clavulanic acid; summary of the method: as §4
Burkholderia cenocepacia [15] = assay: Antimicrobial activity against Burkholderia cenocepacia 5007902 expressing beta-lactamase PenB4 in presence of 4 ug/ml beta-lactamase inhibitor clavulanic acid; summary of the method: as §5
Burkholderia cenocepacia [16] = assay: Antimicrobial activity against Burkholderia cenocepacia 09-54 expressing beta-lactamase PenB2 in presence of 4 ug/ml beta-lactamase inhibitor clavulanic acid; summary of the method: as §5
Burkholderia cenocepacia [17] = assay: Antimicrobial activity against Burkholderia cenocepacia 07-34 expressing beta-lactamase PenB1 in presence of 4 ug/ml beta-lactamase inhibitor clavulanic acid; summary of the method: as §5
Escherichia coli [18] = assay: Antimicrobial activity against Escherichia coli TOP10 in presence of 4 ug/ml beta-lactamase inhibitor clavulanic acid; summary of the method: as §4

Compound | MIC (Escherichia coli [1]) [µg/mL] | MIC (Burkholderia cenocepacia [2]) [µg/mL] | MIC (Burkholderia cenocepacia [3]) [µg/mL] | MIC (Burkholderia cenocepacia [4]) [µg/mL] | MIC (Burkholderia cenocepacia [5]) [µg/mL] | MIC (Burkholderia cenocepacia [6]) [µg/mL] | MIC (Burkholderia cenocepacia [7]) [µg/mL] | MIC (Escherichia coli [8]) [µg/mL] | MIC (Burkholderia cenocepacia [9]) [µg/mL] | MIC (Escherichia coli [10]) [µg/mL] | MIC (Burkholderia cenocepacia [11]) [µg/mL] | MIC (Escherichia coli [12]) [µg/mL] | MIC (Burkholderia cenocepacia [13]) [µg/mL] | MIC (Escherichia coli [14]) [µg/mL] | MIC (Burkholderia cenocepacia [15]) [µg/mL] | MIC (Burkholderia cenocepacia [16]) [µg/mL] | MIC (Burkholderia cenocepacia [17]) [µg/mL] | MIC (Escherichia coli [18]) [µg/mL]
CCN1CCN(C(=O)N[C@@H](C(=O)N[C@@H]2C(=O)N3[C@@H]2SC(C)(C)[C@@H]3C(=O)O)c2ccccc2)C(=O)C1=O [PIPERACILLIN] | 2 (≈ 3.86 µM) | 4 | 128 | 128 (≈ 247 µM) | 4 (≈ 7.73 µM) | 512 (≈ 989 µM) | 256 | 8 (≈ 15.5 µM) | 4 (≈ 7.73 µM) | 2 | 4 | 4 | – | – | – | – | – | –
CC1(C)S[C@@H]2[C@H](NC(=O)[C@H](N)c3ccc(O)cc3)C(=O)N2[C@H]1C(=O)O [AMOXICILLIN] | 4 (≈ 10.9 µM) | – | – | 512 (≈ 1400 µM) | 512 (≈ 1400 µM) | 512 (≈ 1400 µM) | – | 512 (≈ 1400 µM) | 512 (≈ 1400 µM) | – | – | – | 512 | 16 | 512 | 512 | 512 | 4
CC1(C)S[C@@H]2[C@H](NC(=O)[C@H](C(=O)O)c3ccsc3)C(=O)N2[C@H]1C(=O)O [TICARCILLIN] | 4 (≈ 10.4 µM) | – | – | 512 (≈ 1330 µM) | 512 (≈ 1330 µM) | 512 (≈ 1330 µM) | – | 512 (≈ 1330 µM) | 512 (≈ 1330 µM) | – | – | – | – | – | – | – | – | –
CO/N=C(\C(=O)N[C@@H]1C(=O)N2C(C(=O)O)=C(COC(N)=O)CS[C@H]12)c1ccco1 [CEFUROXIME] | 8 (≈ 18.9 µM) | – | – | 512 (≈ 1210 µM) | 16 (≈ 37.7 µM) | 512 (≈ 1210 µM) | – | 16 (≈ 37.7 µM) | 32 (≈ 75.4 µM) | – | – | – | – | – | – | – | – | –
C[C@@H](O)[C@H]1C(=O)N2C(C(=O)O)=C(SCCNC=N)C[C@H]12 [IMIPENEM ANHYDROUS] | – | – | – | 16 (≈ 53.4 µM) | 8 (≈ 26.7 µM) | 16 (≈ 53.4 µM) | – | 0.5 (≈ 1.67 µM) | 8 (≈ 26.7 µM) | – | – | – | – | – | – | – | – | –
